Laboratory results published in ChEMBL document CHEMBL1833793 (Bioorg Med Chem Lett, 2011).

Columns and labels:
[1] = biological target: T1, Neuropeptide Y receptor type 5 (Homo sapiens, UniProt Q15761); assay: Binding affinity to NPY5 receptor
T1 sequence (Q15761 whole entry): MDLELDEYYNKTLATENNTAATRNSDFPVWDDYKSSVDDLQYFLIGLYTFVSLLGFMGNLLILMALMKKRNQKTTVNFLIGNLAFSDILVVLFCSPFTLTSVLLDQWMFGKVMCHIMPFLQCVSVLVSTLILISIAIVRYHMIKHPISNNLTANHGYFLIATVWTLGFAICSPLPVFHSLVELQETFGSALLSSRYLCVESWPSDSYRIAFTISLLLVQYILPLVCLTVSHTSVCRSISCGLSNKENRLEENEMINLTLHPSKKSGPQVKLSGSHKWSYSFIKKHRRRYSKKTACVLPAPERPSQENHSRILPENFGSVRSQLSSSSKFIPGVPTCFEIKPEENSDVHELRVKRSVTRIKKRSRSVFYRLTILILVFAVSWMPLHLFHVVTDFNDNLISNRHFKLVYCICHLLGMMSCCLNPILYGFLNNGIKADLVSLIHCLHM

[2] = biological target: T2, Neuropeptide Y receptor type 1 (Homo sapiens, UniProt P25929); assay: Binding affinity to NPY1 receptor
T2 sequence (P25929 whole entry): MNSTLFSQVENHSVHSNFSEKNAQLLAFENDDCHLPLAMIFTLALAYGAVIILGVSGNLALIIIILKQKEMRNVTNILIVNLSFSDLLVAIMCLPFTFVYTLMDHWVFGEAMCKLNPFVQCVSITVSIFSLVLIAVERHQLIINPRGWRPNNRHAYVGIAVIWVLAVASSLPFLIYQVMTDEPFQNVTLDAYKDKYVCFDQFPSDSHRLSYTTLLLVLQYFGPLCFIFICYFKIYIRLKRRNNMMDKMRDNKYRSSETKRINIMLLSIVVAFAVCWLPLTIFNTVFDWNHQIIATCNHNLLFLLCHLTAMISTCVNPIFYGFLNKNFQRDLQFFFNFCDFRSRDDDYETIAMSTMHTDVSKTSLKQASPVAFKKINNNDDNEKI

[3] = biological target: T1, Neuropeptide Y receptor type 5; assay: Antagonist activity at human NPY5 receptor assessed as calcium mobilization by FLIPR assay; format: functional
[4] = biological target: T1, Neuropeptide Y receptor type 5; assay: Binding affinity to human NPY5 receptor
[5] = biological target: Neuropeptide Y receptor type 4 (Homo sapiens, UniProt P50391); assay: Antagonist activity at human NPY4 receptor assessed as calcium mobilization by FLIPR assay; format: functional
[6] = biological target: T3, Neuropeptide Y receptor type 2 (Homo sapiens, UniProt P49146); assay: Antagonist activity at human NPY2 receptor assessed as calcium mobilization by FLIPR assay; format: functional
T3 sequence (P49146 whole entry): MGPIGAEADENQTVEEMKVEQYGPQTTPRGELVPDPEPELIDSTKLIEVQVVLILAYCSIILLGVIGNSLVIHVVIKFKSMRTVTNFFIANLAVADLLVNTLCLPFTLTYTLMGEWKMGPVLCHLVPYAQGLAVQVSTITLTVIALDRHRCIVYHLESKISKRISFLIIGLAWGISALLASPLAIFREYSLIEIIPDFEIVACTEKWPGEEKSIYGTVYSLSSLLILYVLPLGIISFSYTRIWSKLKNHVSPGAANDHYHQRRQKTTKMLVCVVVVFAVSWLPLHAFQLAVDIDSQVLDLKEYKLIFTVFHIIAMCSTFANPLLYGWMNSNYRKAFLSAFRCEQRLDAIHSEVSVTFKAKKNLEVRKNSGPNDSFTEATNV

[7] = biological target: T2, Neuropeptide Y receptor type 1; assay: Antagonist activity at human NPY1 receptor assessed as calcium mobilization by FLIPR assay; format: functional
[8] = system: Rattus norvegicus; assay: Antistress activity against chronic mild stress Sprague-Dawley rat model assessed as increase sucrose consumption at 5 mg/kg, ip bid measured after 4 weeks; format: functional; conditions: route intraperitoneal
[9] = Plasma concentration in rat at 10 mg/kg, po after 4 hrs; format: ADME, organism-based; design: dose 10 mg/kg, route oral
Outline: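 Single oral dose of 10 mg/kg in rats, two animals. Plasma was sampled at 4 h and the two values averaged. LOQ 2 ng/mL.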

[10] = system: Liver microsomes; assay: Intrinsic clearance in rat liver microsome; format: ADME
[11] = system: Liver microsomes; assay: Intrinsic clearance in human liver microsome; format: ADME
[12] = Drug uptake in rat brain at 10 mg/kg, po after 4 hrs; format: ADME, organism-based; design: dose 10 mg/kg, route oral; conditions: read-out: Drug uptake
Outline: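 Rat single oral dose of 10 mg/kg, two animals; plasma and brain homogenate levels measured at 4 h and averaged; quantification limit 2 ng/mL plasma, 2 ng/g brain.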

Chain of Neuropeptide Y receptor type 4 (P50391 whole entry): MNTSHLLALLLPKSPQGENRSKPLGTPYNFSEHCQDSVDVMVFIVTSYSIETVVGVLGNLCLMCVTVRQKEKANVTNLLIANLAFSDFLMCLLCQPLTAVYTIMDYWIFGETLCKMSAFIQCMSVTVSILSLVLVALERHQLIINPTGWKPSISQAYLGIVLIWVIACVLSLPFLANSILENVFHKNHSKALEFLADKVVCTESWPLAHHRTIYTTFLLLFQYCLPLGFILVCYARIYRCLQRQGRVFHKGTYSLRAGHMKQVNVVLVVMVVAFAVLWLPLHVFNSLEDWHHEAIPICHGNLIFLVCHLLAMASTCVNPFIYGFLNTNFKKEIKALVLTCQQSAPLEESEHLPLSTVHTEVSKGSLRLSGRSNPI

## COc1ccccc1CNCCCCCCNCCSSCCNCCCCCCNCc1ccccc1OC [BENEXTRAMINE]
[1]
  Ki: 5000 nM
[2]
  Ki: 1800 nM

## CS(=O)(=O)NCCCCCNc1nc2c(s1)CCSc1ccccc1-2
[3]
  IC50: 5 nM
[4]
  Ki: 8.8 nM

## COc1ccc(C)cc1S(=O)(=O)NC[C@H]1CC[C@H](Nc2nc3c(s2)CCSc2ccccc2-3)CC1
[5]
  IC50: > 1000 nM
[6]
  IC50: > 1000 nM
[7]
  IC50: > 1000 nM
[3]
  IC50: 34.6 nM
[4]
  Ki: 4.9 nM

## CN(C)CCC[C@@]1(c2ccc(F)cc2)OCc2cc(C#N)ccc21 [ESCITALOPRAM]
[8]
  Activity: >10%

## CS(=O)(=O)NCCCCCNc1nc2c(s1)CCCc1ccc(F)cc1-2
[3]
  IC50: 0.9 nM

## COc1ccc2c(c1)OCCc1sc(NC[C@H]3CC[C@H](NS(C)(=O)=O)CC3)nc1-2
[4]
  Ki: 6.7 nM

## O=S(=O)(NC[C@H]1CC[C@H](Nc2nc3c(s2)CCSc2ccccc2-3)CC1)c1cccs1
[9]
  concentration at 4 h: 8 ng/mL
[10]
  CL: 120 mL/min
[5]
  IC50: > 1000 nM
[6]
  IC50: > 1000 nM
[11]
  CL: 6.9 L/min
[12]
  concentration at 4 h: 10 ng/g
[7]
  IC50: > 1000 nM
[3]
  IC50: 3.8 nM
[4]
  Ki: 1.9 nM

## CS(=O)(=O)NC[C@H]1CC[C@H](Nc2nc3c(s2)CCCc2ccc(F)cc2-3)CC1
[4]
  Ki: 1.1 nM

## O=S(=O)(CC(F)(F)F)NCCCCCNc1nc2c(s1)CCCc1ccc(F)cc1-2
[3]
  IC50: 9.9 nM
[4]
  Ki: 7.5 nM

## O=S(=O)(CC(F)(F)F)NCCCCNc1nc2c(s1)CCCc1ccc(F)cc1-2
[3]
  IC50: 1.9 nM
[4]
  Ki: 3.4 nM

## O=S(=O)(NC[C@H]1CC[C@H](Nc2nc3c(s2)CCSc2ccccc2-3)CC1)c1cccc2ccccc12
[3]
  IC50: 43.6 nM
[4]
  Ki: 13.9 nM

## CS(=O)(=O)N[C@H]1CC[C@H](Nc2nc3c(s2)CCCc2ccc(F)cc2-3)CC1
[3]
  IC50: 8.8 nM
[4]
  Ki: 27 nM

## CCS(=O)(=O)NCCCCCNc1nc2c(s1)CCCc1ccc(F)cc1-2
[3]
  IC50: 1.3 nM
[4]
  Ki: 0.9 nM

## CCS(=O)(=O)NC[C@H]1CC[C@H](Nc2nc3c(s2)CCSc2ccccc2-3)CC1
[5]
  IC50: > 1000 nM
[6]
  IC50: > 1000 nM
[7]
  IC50: > 1000 nM
[3]
  IC50: 30.8 nM
[4]
  Ki: 2.8 nM

## CC(C)S(=O)(=O)NCCOCCNc1nc2c(s1)CCCc1ccc(F)cc1-2
[4]
  Ki: 2.4 nM

## CC(C)S(=O)(=O)NCCCCCNc1nc2c(s1)CCCc1ccc(F)cc1-2
[3]
  IC50: 98.7 nM
[4]
  Ki: 46 nM

## Cn1cnc(S(=O)(=O)NC[C@H]2CC[C@H](Nc3nc4c(s3)CCSc3ccccc3-4)CC2)c1
[3]
  IC50: 10.4 nM
[4]
  Ki: 21.5 nM

## CCS(=O)(=O)NCCCCCNc1nc2c(s1)CCSc1ccccc1-2
[9]
  concentration at 4 h: 14 ng/mL
[3]
  IC50: 0.6 nM
[4]
  Ki: 0.8 nM

## COc1cccc2c1OCCc1sc(N[C@H]3CC[C@H](CNS(C)(=O)=O)CC3)nc1-2
[4]
  Ki: 1.1 nM

## CS(=O)(=O)NC[C@H]1CC[C@H](Nc2nc3c(s2)CCOc2ccccc2-3)CC1
[3]
  IC50: 3.9 nM
[4]
  Ki: 16.1 nM

## CS(=O)(=O)NCCCCCNc1nc2c(s1)CCSc1ccc(F)cc1-2
[9]
  concentration at 4 h: 61 ng/mL
[10]
  CL: 89 mL/min
[11]
  CL: 6.8 L/min
[12]
  concentration at 4 h: 140 ng/g
[4]
  Ki: 1.7 nM
